These results are taken from ChEMBL document CHEMBL4316592, “Synthesis of new derivatives of boehmeriasin A and their biological evaluation in liver cancer” (Eur J Med Chem, 2019).

pIC50: −log10 of the molar value. Calls of active or inactive are those of the source. No cut-off for these calls is given here.

Assay [1] concerns Mahlavu. The assay is described as follows: Cytotoxicity against human Mahlavu cells after 24 hrs by RTCA analysis. It is filed as functional, cell-based. Put shortly: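 xCELLigence impedance real-time growth assay. Huh7 (2000) or Mahlavu (1000) cells plated, treated after 24 h at log phase with a 2-fold dilution series (4 steps) from a top concentration of 1. Cell index recorded every 10 min for 24 h, then every 30 min. Growth inhibition normalized to DMSO; IC50 taken at 24, 48, 72 h.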

In assay [2] the test system is Huh-7. The assay is described as follows: Cell cycle arrest in human HuH7 cells assessed as accumulation of cells at G1 phase at 1 uM after 72 hrs by propidium iodide staining-based flow cytometric analysis (reference value: 51.6%). It is filed as functional. A general note: A flow cytometer gives signals particle by particle.
Assay [3] deals with Mahlavu. The assay is described as follows: Cell cycle arrest in human Mahlavu cells assessed as accumulation of cells at S phase at 1 uM after 72 hrs by propidium iodide staining-based flow cytometric analysis (reference value: 13%). It is filed as functional.
Assay [4] concerns Mahlavu. The assay is described as follows: Induction of apoptosis in human Mahlavu cells assessed as chromatin condensation at 1 uM by Hoechst staining-based assay. It is filed as functional, cell-based.
The next assay relates to SNU-475. The assay is described as follows: Cytotoxicity against human SNU475 cells after 72 hrs by SRB assay. The assay is classed as functional, cell-based. The following applies: Homo sapiens, SNU-475, 72 h; read-out: IC50. Put shortly:
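SRB assay. Cells plated per well (HCT116 3000; Huh7, Hep3B, HepG2, MCF-7 2000; Mahlavu, FOCUS, SNU475 1000) and grown 24 h. Compounds came from 20 mM DMSO stocks and were tested in triplicate, 40 to 2,5 (or 2,5 to 0,03) per printed range, for 72 h. Cells fixed in 10% TCA, stained with 0.4% SRB, dye dissolved in 10 mM Tris, A515 read. IC50 derived after DMSO normalization.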
(In SRB staining, fixed cells bind dye roughly in proportion to their protein.)

For assay [5], the system named is Mahlavu. The assay is described as follows: Cell cycle arrest in human Mahlavu cells assessed as accumulation of cells at S phase at 1 uM after 24 hrs by propidium iodide staining-based flow cytometric analysis (reference value: 23.2%). The assay is classed as functional.
The test system of assay [6] is Mahlavu. The assay is described as follows: Induction of apoptosis in human Mahlavu cells assessed as early apoptotic cells at 1 uM after 72 hrs by Annexin V-FITC/propidium iodide staining-based flow cytometric analysis (reference value: 0.24%). It is filed as functional.
For assay [7], the system named is Huh-7. The assay is described as follows: Cell cycle arrest in human HuH7 cells assessed as accumulation of cells at S phase at 1 uM after 48 hrs by propidium iodide staining-based flow cytometric analysis (reference value: 19.1%). The assay is classed as functional.
In assay [8] the test system is Mahlavu. The assay is described as follows: Induction of apoptosis in human Mahlavu cells assessed as increase in cytochrome C levels at 1 uM by Hoechst staining-based assay. It is filed as functional, cell-based.
Assay [9] deals with Huh-7. The assay is described as follows: Cell cycle arrest in human HuH7 cells assessed as accumulation of cells at S phase at 1 uM after 24 hrs by propidium iodide staining-based flow cytometric analysis (reference value: 14.2%). It is filed as functional.
Assay [10] relates to Huh-7. The assay is described as follows: Cell cycle arrest in human HuH7 cells assessed as accumulation of cells at G1 phase at 1 uM after 24 hrs by propidium iodide staining-based flow cytometric analysis (reference value: 41.7%). It is filed as functional.
The subject of the next assay is MCF-10A. The assay is described as follows: Cytotoxicity against human MCF10A cells after 72 hrs by SRB assay. It is filed as cell-based.
Assay [11] addresses T1, Mitogen-activated protein kinase kinase kinase 5 (Homo sapiens) (UniProt Q99683).
T1 sequence (whole entry): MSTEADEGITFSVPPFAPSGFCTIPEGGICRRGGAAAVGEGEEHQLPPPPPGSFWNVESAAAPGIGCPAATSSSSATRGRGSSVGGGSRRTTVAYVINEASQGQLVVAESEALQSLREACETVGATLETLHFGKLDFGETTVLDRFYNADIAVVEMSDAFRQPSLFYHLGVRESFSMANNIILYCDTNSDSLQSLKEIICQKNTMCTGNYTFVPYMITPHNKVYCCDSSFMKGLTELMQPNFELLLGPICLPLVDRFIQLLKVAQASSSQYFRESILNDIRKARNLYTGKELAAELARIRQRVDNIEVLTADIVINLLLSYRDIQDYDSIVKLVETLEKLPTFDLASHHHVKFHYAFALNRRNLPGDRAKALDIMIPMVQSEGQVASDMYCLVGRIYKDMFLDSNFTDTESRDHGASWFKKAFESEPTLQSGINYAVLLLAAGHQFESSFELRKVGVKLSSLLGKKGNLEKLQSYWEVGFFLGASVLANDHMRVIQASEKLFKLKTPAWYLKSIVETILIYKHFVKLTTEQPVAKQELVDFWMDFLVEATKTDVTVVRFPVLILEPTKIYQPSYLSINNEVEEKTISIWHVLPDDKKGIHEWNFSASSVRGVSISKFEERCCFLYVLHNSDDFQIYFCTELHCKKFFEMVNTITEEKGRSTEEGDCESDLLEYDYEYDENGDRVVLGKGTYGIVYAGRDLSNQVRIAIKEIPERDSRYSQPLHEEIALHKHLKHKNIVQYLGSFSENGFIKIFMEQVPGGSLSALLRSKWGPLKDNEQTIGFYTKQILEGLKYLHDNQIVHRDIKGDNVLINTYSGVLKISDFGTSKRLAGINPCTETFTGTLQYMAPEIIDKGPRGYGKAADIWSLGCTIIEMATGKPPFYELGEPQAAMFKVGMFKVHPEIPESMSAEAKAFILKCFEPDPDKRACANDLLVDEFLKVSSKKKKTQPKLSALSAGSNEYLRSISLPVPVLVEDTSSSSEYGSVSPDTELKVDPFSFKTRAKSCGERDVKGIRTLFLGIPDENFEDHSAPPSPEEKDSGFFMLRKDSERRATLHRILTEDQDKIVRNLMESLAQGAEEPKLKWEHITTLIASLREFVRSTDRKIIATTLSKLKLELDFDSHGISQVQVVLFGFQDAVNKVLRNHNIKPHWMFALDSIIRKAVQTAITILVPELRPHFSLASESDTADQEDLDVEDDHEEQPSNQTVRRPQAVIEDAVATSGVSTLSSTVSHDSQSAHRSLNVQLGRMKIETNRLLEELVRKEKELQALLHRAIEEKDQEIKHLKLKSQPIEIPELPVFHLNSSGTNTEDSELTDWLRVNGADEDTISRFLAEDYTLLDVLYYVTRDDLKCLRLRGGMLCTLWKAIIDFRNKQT
The assay is described as follows: Inhibition of ASK1 Ser-966 phosphorylation in human HuH7 cells at 1 uM after 24 to 72 hrs by Western blot analysis. It is filed as cell-based. (In general: Immunoblotting shows a protein as a band on a membrane.)

Assay [12] relates to Huh-7. The assay is described as follows: Cell cycle arrest in human HuH7 cells assessed as accumulation of cells at subG1 phase at 1 uM after 48 hrs by propidium iodide staining-based flow cytometric analysis (reference value: 3.2%). The assay is classed as functional.
Assay [13] relates to Huh-7. The assay is described as follows: Induction of apoptosis in human HuH7 cells assessed as increase in cytochrome C levels at 1 uM by Hoechst staining-based assay. The assay is classed as functional, cell-based.
Assay [14] has as its system Mahlavu. The assay is described as follows: Induction of apoptosis in human Mahlavu cells assessed as necrotic cells at 1 uM after 24 hrs by Annexin V-FITC/propidium iodide staining-based flow cytometric analysis (reference value: 0.13%). It is filed as functional.
Assay [15] has as its system Mahlavu. The assay is described as follows: Down-regulation of cyclin-B1 protein expression in human Mahlavu cells at 1 uM after 24 to 72 hrs by Western blot analysis. It is filed as functional, cell-based.
Assay [16] deals with Huh-7. The assay is described as follows: Induction of apoptosis in human HuH7 cells assessed as late apoptotic cells at 1 uM after 48 hrs by Annexin V-FITC/propidium iodide staining-based flow cytometric analysis (reference value: 2.53%). It is filed as functional.

As for `COc1ccc2c3c(c4cc(OC)c(OC)cc4c2c1)CN1CCCC[C@@H]1C3`, the pIC50 (commonly the IC50 on a negative log10 scale, so that one unit is a factor of ten) was 6.70 in the assay on Mahlavu [1], 7.85 in the assay with SNU-475 and 6.85 in the assay on MCF-10A. In addition, the Activity with Huh-7 [2] amounted to 24.3%; in the assay with Mahlavu [3], 9.1%; in the assay on Mahlavu [5] it was 17.5%; in the assay with Mahlavu [6] it was 0.13%; in the assay on Huh-7 [7], 13.5%; in the assay with Huh-7 [9] it was 15.9%. For the same molecule, the Activity with Huh-7 [10] was determined as 43.1%; with Huh-7 [12] it was 7.5%; in the assay with Mahlavu [14], 0.57%; in the assay with Huh-7 [16] it was 5.96%. For the same molecule, the result in the assay with Mahlavu [4], in the assay with Mahlavu [8], in the assay on Huh-7 [13] and in the assay with Mahlavu [15] was Active. Besides, the inhibition result in assay [11] was “Active”.
Turning to `COc1ccc2c3c(c4cc(OC)c(OC)cc4c2c1)CN1CCCCC1C3O` (racemic), the negative logarithm of the IC50 (pIC50) in the assay on Mahlavu [1] is 8.00; in the assay with SNU-475 it was 7.82; with MCF-10A it was 6.70. Besides, the Activity in the assay with Huh-7 [2] turned out to be 17.9%; in the assay with Mahlavu [3], 10.2%; in the assay with Mahlavu [5], 14.3%; in the assay on Mahlavu [6], 0%; in the assay with Huh-7 [7], 21%; in the assay with Huh-7 [9], 13.2%. For the same molecule, the Activity in the assay with Huh-7 [10] is reported as 31.6%; with Huh-7 [12], 25.4%; in the assay on Mahlavu [14] it was 0.13%; with Huh-7 [16] it was 5.52%. For the same molecule, the outcome in the assay on Mahlavu [4], in the assay on Mahlavu [8], in the assay with Huh-7 [13] and in the assay on Mahlavu [15] was Active. In addition, the inhibition entry in assay [11] was “Active”.
